For orientation: EC50 means the midpoint of the concentration-response curve. Broadly, the logD is the decadic logarithm of the distribution of all forms, ionised or not, between an organic phase and buffer at a given pH. Low values mean a more hydrophilic compound, high ones a more lipophilic compound. The term AUC(0-inf) denotes total exposure, with the tail of the curve extrapolated. The clearance is the volume of plasma or blood freed of the substance per unit of time. Read a high clearance as efficient removal. The half-life is the time needed for the level to fall by half in the phase considered. The term Cmax denotes the highest concentration seen after dosing. For orientation: Tmax means the time from dosing to the highest level. As usually defined, the bioavailability is the share of a dose that reaches the circulation, judged against a reference dose that is usually intravenous. Lower therefore signals poor availability.

The target of data set [1] is T1, Hexokinase-4 (Homo sapiens, UniProt P35557).
T1 sequence (P35557 whole entry): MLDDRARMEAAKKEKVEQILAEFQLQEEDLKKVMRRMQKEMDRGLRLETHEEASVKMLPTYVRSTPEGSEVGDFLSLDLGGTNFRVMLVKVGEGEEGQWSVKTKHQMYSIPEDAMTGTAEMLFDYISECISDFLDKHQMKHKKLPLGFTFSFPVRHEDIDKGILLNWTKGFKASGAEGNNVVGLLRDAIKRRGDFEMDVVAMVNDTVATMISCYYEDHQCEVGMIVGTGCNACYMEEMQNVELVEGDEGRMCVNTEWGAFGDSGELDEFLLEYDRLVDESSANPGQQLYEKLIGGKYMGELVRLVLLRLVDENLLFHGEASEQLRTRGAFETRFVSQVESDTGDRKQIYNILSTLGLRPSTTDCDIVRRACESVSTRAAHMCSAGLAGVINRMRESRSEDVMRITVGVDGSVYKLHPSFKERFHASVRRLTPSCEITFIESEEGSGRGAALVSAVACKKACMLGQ
The data set can be described thus: Activation of flag-tagged human recombinant liver glucokinase expressed in Escherichia coli by glucose-6-phosphate dehydrogenase coupled continuous spectrophotometric assay in presence of 2.5 mM glucose.

Data set [2] concerns the target T1, Hexokinase-4. The data set can be described thus: Activation of flag-tagged human recombinant liver glucokinase expressed in Escherichia coli by glucose-6-phosphate dehydrogenase coupled continuous spectrophotometric assay in presence of 10 mM glucose.
Data set [3] can be described thus: Octanol-water distribution coefficient, log D at pH 7.4 by HPLC-MS analysis.
Data set [4] concerns Mus musculus. Briefly: Glucose lowering effect in normal-fed ICR mouse assessed as decrease in blood glucose AUC level at 3 mg/kg, po. Also on record: dose 3 mg/kg. Type of data set: functional, organism-based. The procedure, abridged:
(§1)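 Male ICR mice aged ten to eleven weeks, fed ad libitum, given a single oral dose suspended in 0.5% methylcellulose; vehicle alone served as control. Blood glucose was measured immediately before dosing and at 0.5, 1, 1.5, 2, 3 and 4 h afterwards.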

The test system of data set [5] is Mus musculus. The data set can be described thus: Glucose lowering effect in normal-fed ICR mouse assessed as decrease in blood glucose AUC level at 10 mg/kg, po. Also on record: dose 10 mg/kg. Type of data set: functional, organism-based. The gist of the method: as §1
In data set [6] the test system is Mus musculus. The data set can be described thus: Glucose lowering effect in high-fat diet mouse assessed as decrease in blood glucose level at 3 mg/kg, po. Format: functional, organism-based. The arrangement: dose 3 mg/kg. The procedure, abridged: (§2)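 Male high-fat-diet mice aged forty-one weeks, fed freely, dosed orally in 0.5% methylcellulose vehicle against a vehicle-only group. Blood glucose was sampled just before dosing and at 1, 2, 4 and 6 h after.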

Data set [7] concerns Mus musculus. Briefly: Glucose lowering effect in high-fat diet mouse assessed as decrease in blood glucose level at 10 mg/kg, po. Also on record: dose 10 mg/kg. Type of data set: functional, organism-based. The procedure, abridged:
as §2

The test system of data set [8] is Mus musculus. The data set can be described thus: Glucose lowering effect in high-fat diet mouse assessed as decrease in blood glucose AUC level at 3 mg/kg, po. Type of data set: functional, organism-based. The arrangement: dose 3 mg/kg. The gist of the method:
as §2

Data set [9] deals with Mus musculus. Briefly: Glucose lowering effect in high-fat diet mouse assessed as decrease in blood glucose AUC level at 10 mg/kg, po. Also on record: dose 10 mg/kg. Format: functional, organism-based. The gist of the method:
as §2

Data set [10] concerns Mus musculus. The data set can be described thus: Glucose lowering effect in KKAy mouse assessed as decrease in blood glucose level at 10 mg/kg, po. Also on record: dose 10 mg/kg. Type of data set: functional, organism-based. The gist of the method:
(§3)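 Male KKAy mice aged nine weeks, fasted 4 h beforehand, given a single oral dose in 0.5% methylcellulose vehicle, with a vehicle-only control group. Blood glucose was read just before dosing and at 0.5, 1, 2 and 4 h afterwards.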

Data set [11] concerns Mus musculus. The data set can be described thus: Glucose lowering effect in KKAy mouse assessed as decrease in blood glucose level at 30 mg/kg, po. Format: functional, organism-based. The arrangement: dose 30 mg/kg. The procedure, abridged:
as §3

For data set [12], the system named is Mus musculus. Briefly: Glucose lowering effect in KKAy mouse assessed as decrease in blood glucose AUC level at 10 mg/kg, po. The arrangement: dose 10 mg/kg. Format: functional, organism-based. The procedure, abridged:
as §3

Data set [13] concerns Mus musculus. Briefly: Glucose lowering effect in KKAy mouse assessed as decrease in blood glucose AUC level at 30 mg/kg, po. Type of data set: functional, organism-based. The arrangement: dose 30 mg/kg. The procedure, abridged:
as §3

The nature of data set [14]: AUC (0 to infinity) in Sprague-Dawley rat at 1 mg/kg, iv. Format: ADME, organism-based. The arrangement: time infinity, dose 1 mg/kg, route intravenous. The settings on record: plasma.
Data set [15] can be described thus: Plasma clearance in Sprague-Dawley rat at 1 mg/kg, iv. Type of data set: ADME, organism-based. The arrangement: dose 1 mg/kg, route intravenous.
Data set [16] can be described thus: Half life in Sprague-Dawley rat at 1 mg/kg, iv. Also on record: dose 1 mg/kg, route intravenous. Particulars: in vivo. Format: ADME, organism-based.
A short description of data set [17]: Volume of distribution at steady state in Sprague-Dawley rat at 1 mg/kg, iv. Format: ADME, organism-based. The arrangement: dose 1 mg/kg, route intravenous. The settings on record: in vivo, read-out: Vdss.
The nature of data set [18]: AUC (0 to infinity) in Sprague-Dawley rat at 3 mg/kg, po. Type of data set: ADME, organism-based. Particulars: plasma. Also on record: dose 3 mg/kg, route oral, time infinity.
Data set [19] is described as follows: Cmax in Sprague-Dawley rat at 3 mg/kg, po. Type of data set: ADME, organism-based. Also on record: dose 3 mg/kg, route oral. Particulars: in vivo.
Data set [20] is described as follows: Tmax in Sprague-Dawley rat at 3 mg/kg, po. Type of data set: ADME, organism-based. The arrangement: dose 3 mg/kg, route oral. Particulars: in vivo.
Data set [21] in a line: Oral bioavailability in Sprague-Dawley rat at 3 mg/kg. Type of data set: ADME, organism-based. Particulars: in vivo.
The nature of data set [22]: AUC (0 to infinity) in Beagle dog at 0.3 mg/kg, iv. Format: ADME, organism-based, Canis lupus familiaris. The arrangement: time infinity, dose 0.3 mg/kg, route intravenous. The settings on record: plasma.
The nature of data set [23]: Plasma clearance in Beagle dog at 0.3 mg/kg, iv. Format: ADME, organism-based, Canis lupus familiaris. Also on record: dose 0.3 mg/kg, route intravenous.
Data set [24] can be described thus: Half life in Beagle dog at 0.3 mg/kg, iv. Type of data set: ADME, organism-based, Canis lupus familiaris. Also on record: dose 0.3 mg/kg, route intravenous. Particulars: in vivo.
Data set [25] can be described thus: Volume of distribution at steady state in Beagle dog at 0.3 mg/kg, iv. The arrangement: dose 0.3 mg/kg, route intravenous. Particulars: in vivo, read-out: Vdss. Type of data set: ADME, organism-based, Canis lupus familiaris.
Data set [26] can be described thus: Cmax in Beagle dog at 1 mg/kg, po. Format: ADME, organism-based, Canis lupus familiaris. Also on record: dose 1 mg/kg, route oral. Particulars: in vivo.
Data set [27] can be described thus: Tmax in Beagle dog at 1 mg/kg, po. Type of data set: ADME, organism-based, Canis lupus familiaris. The settings on record: in vivo. The arrangement: dose 1 mg/kg, route oral.
Data set [28] is described as follows: Oral bioavailability in Beagle dog at 1 mg/kg. Format: ADME, organism-based, Canis lupus familiaris. The settings on record: in vivo.
Data set [29] can be described thus: AUC (0 to infinity) in Beagle dog at 1 mg/kg, po. Format: ADME, organism-based, Canis lupus familiaris. Also on record: dose 1 mg/kg, route oral, time infinity. The settings on record: plasma.

Active and inactive are the calls of the source. Bounds are passed on as bounds.

As for `CC(CCO)Oc1cc(Oc2ccc(S(C)(=O)=O)cc2)cc(C(=O)Nc2nccs2)c1` (racemic), the results for the EC50 at Hexokinase-4 [1] and on Hexokinase-4 [2] were 150 nM and 60 nM, respectively. The logD in data set [3] was found to be 3.4.
The corresponding values for `CC(CO)Cc1cc(Oc2ccc(S(C)(=O)=O)cc2)cc(C(=O)Nc2nccs2)c1` (racemic) are 750 nM, 250 nM and 3.4.
For `CS(=O)(=O)c1ccc(Oc2cc(OC3CCCC3)cc(C(=O)Nc3nccs3)c2)cc1` the same measures were 490 nM, 240 nM and over 5.
Turning to `CS(=O)(=O)c1ccc(Oc2cc(O[C@@H]3CCC[C@H]3O)cc(C(=O)Nc3nccs3)c2)cc1`, the EC50 at Hexokinase-4 [1] came out at 3700 nM; at Hexokinase-4 [2], 1600 nM.
Consider `CN1CCC(Oc2cc(Oc3ccc(S(C)(=O)=O)cc3)cc(C(=O)Nc3nccs3)c2)C1` (racemic), for which the values for the EC50 on Hexokinase-4 [1] and at Hexokinase-4 [2] were 24000 nM and 7300 nM, respectively.
Regarding `CS(=O)(=O)c1ccc(Oc2cc(O[C@H]3CCC[C@@H]3O)cc(C(=O)Nc3nccs3)c2)cc1` (stereo in doubt; 6j), the figures for the EC50 at Hexokinase-4 [1] and on Hexokinase-4 [2] were 160 nM and 90 nM, respectively.
As to `CS(=O)(=O)c1ccc(Oc2cc(O[C@H]3CCC[C@H]3O)cc(C(=O)Nc3nccs3)c2)cc1` (racemic), the EC50 at Hexokinase-4 [1] was found to be 460 nM; at Hexokinase-4 [2], 120 nM. In data set [3], the log distribution coefficient (logD) was 3.4.
As for `Cn1cnnc1Sc1ccc(N)c(C(=O)Nc2nccs2)c1`, the values for the concentration for a half-maximal effect (EC50) on Hexokinase-4 [1] and at Hexokinase-4 [2] were 420 nM and 140 nM, respectively.
For `CC(C)Oc1cc(Oc2ccc(S(C)(=O)=O)cc2)cc(C(=O)Nc2nccs2)c1`, the EC50 on Hexokinase-4 [1] came to 170 nM; on Hexokinase-4 [2] it was 60 nM. The compound also returned a logD in data set [3] of over 5.
For the compound `CS(=O)(=O)c1ccc(Oc2cc(OC3CCNC3)cc(C(=O)Nc3nccs3)c2)cc1` (racemic), the results for the EC50 on Hexokinase-4 [1] and at Hexokinase-4 [2] were 18000 nM and 4200 nM, respectively.
Regarding `CCC(COC)Oc1cc(Oc2ccc(S(C)(=O)=O)cc2)cc(C(=O)Nc2nccs2)c1` (racemic), the results for the concentration giving a half-maximal response (EC50) on Hexokinase-4 [1] and on Hexokinase-4 [2] were 190 nM and 60 nM, respectively. In data set [3], this compound displayed a logD of over 5.
On to `C[C@@H](CO)Oc1cc(Oc2ccc(S(C)(=O)=O)cc2)cc(C(=O)Nc2nccs2)c1`, for which the outcome with Mus musculus [4], in the data set with Mus musculus [5], in the data set on Mus musculus [6], in the data set with Mus musculus [7], in the data set with Mus musculus [8] and in the data set on Mus musculus [9] was Active. In addition, the outcome with Mus musculus [10], in the data set on Mus musculus [11], in the data set with Mus musculus [12] and in the data set on Mus musculus [13] was Active. Besides, the AUC(0-inf) in [14] stood at 10 µM·h; in data set [18], 12 µM·h; in [22], 2.4 µM·h; in data set [29], 4.6 µM·h. Besides, the clearance in data set [15] was 3.9 mL/min/kg; in [23] it was 4.6 mL/min/kg. The half-life in [16] was 1.3 h; in [24], 5.4 h. Moreover, the Vd in data set [17] turned out to be 0.19 L/kg; in data set [25] it was 1.56 L/kg. Besides, the Cmax in [19] worked out at 3400 nM; in data set [26], 800 nM. The Tmax in data set [20] was determined as 0.3 h; in data set [27], 1.2 h. Further, the bioavailability in [21] turned out to be 33%; in [28] it was 57%.
Consider `COCC(C)Oc1cc(Oc2ccc(S(C)(=O)=O)cc2)cc(C(=O)Nc2nccs2)c1` (racemic), for which the figures for the concentration giving a half-maximal response (EC50) on Hexokinase-4 [1] and on Hexokinase-4 [2] were 190 nM and 70 nM, respectively. The compound further registered a logD in [3] of 4.
In the case of `CC(C)C(CO)Oc1cc(Oc2ccc(S(C)(=O)=O)cc2)cc(C(=O)Nc2nccs2)c1` (racemic), the concentration for a half-maximal effect (EC50) on Hexokinase-4 [1] came out at 360 nM; at Hexokinase-4 [2], 200 nM. In addition, in data set [3], the logD is over 4.

These data come from ChEMBL document CHEMBL1151922, “Structure-activity relationships of 3,5-disubstituted benzamides as glucokinase activators with potent in vivo efficacy” (Bioorg Med Chem, 2009).
